# MEX-5 binding: C. elegans MEX-5 TCR-2 RNA binding activity. activity score (negative = inhibition of binding), % at 10 µM. Q9XUB2. actives 0.38% (n = 300,000). MEX-5/FITC-TCR2 RNA binding, fluorescence polarization; active compounds read low. AID 1832;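 active means inhibition past about -25% in most replicates, and total fluorescence under double the plate's negative control median, limit read from the data; inconclusive means replicates evenly split on the limit, or fluorescence at least double controls; inactive means too little inhibition in most replicates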
# Target sequence (Q9XUB2 whole entry, looked up): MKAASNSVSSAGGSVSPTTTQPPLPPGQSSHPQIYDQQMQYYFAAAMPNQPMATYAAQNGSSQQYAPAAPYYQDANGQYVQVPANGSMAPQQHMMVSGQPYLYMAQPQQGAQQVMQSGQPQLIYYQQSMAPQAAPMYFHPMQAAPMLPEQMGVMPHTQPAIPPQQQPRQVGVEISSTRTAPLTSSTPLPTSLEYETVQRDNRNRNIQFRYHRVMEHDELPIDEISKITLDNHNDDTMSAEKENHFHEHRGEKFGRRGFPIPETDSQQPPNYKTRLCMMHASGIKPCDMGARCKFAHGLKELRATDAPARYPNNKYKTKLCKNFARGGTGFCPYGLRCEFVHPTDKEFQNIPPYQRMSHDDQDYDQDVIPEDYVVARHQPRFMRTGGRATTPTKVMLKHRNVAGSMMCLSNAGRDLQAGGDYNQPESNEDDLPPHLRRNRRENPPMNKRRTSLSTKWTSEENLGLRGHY
# KLK7 zymogen act: activators of human kallikrein-7 zymogen. purified proKLK7, EDANS-DABCYL substrate fluorescence; 100% is mature enzyme control, 0% vehicle. activation, % at 7 µM. actives 0.9% (n = 370,000). AID 652039;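 active means activation above the mean of all tested compounds plus 3 SD, computed per campaign excluding outliers beyond control limits, cut at about 13% in these data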
# Runt-SMMHC FRET: blocks binding of human RUNX1 Runt domain to CBFb-SMMHC; Cerulean-Runt/Venus-CBFb-SMMHC FRET ratio 530/480, 1 h; inhibition, % at 20 µM; actives 0.74% (n = 220,000);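 active means mean inhibition across duplicate retests at 20 µM reaching about 50%, limit read from the data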;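 further: inhibitors lower the FRET ratio by blocking Runt binding to CBFb-SMMHC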
# RanGTP-Imp inh: disruptors of Ran-importin-beta complex formation – biochemical, FRET, CFP-Ran, YFP-importin-beta, homogeneous, primary screen; actives 1.1% (n = 300,000); AID 2216; inhibition, % (test concentration not listed); cell-free CFP-Ran/YFP-importin-beta FRET ratio;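 active means more than half of the replicate wells show a fall in the fluorescence ratio signal beyond about 16%, limit read from the data, passing the limit was not always enough; inconclusive means exactly half of the replicate wells pass the set limit; inactive means fewer than half of replicates pass the limit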
# Runt-CBFb FRET: inhibitors of human RUNX1 Runt domain binding to CBFb; Cerulean-Runt/Venus-CBFb FRET ratio 530/480, 1 h; Q01196+Q13951; inhibition, % at 20 µM; actives 0.46% (n = 220,000);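 active means inhibition over about 50% at 20 µM in the single-dose screen, limit read from the data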
#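 Assay system: Cerulean-Runt domain / Medium: Tris 50 mM pH 7.5, KCl, K2SO4, 0.01% BSA / Timing: protein complex preformed 1 h, compound exposure 1 h, room temperature, dark / Measured by: FRET, excitation 422 nm, emission at 530 and 480 nm / Evaluation: loss of energy transfer signal / Control set: 5 µM unlabeled CBFb as full-inhibition high control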
# A number is an active result; - = inactive; ? = inconclusive; . = not tested or not shown. Shown are actives, neighbours in structure and some others; about 2.1% of the full set was active somewhere.
SMILES,MEX-5 binding,KLK7 zymogen act,Runt-SMMHC FRET,RanGTP-Imp inh,Runt-CBFb FRET
O=C(Nc1ccc(Cl)cc1)c1cc2nc(-c3ccco3)cc(C(F)(F)F)n2n1,-,-,-,-,-
CCOC(=O)N1CCN(Cc2cc(Cl)c3cccnc3c2O)CC1,-,-,-,44.4,-
CCOc1ccc(CNc2ccc3c(c2)ncn3C(C)(C)C)cc1,-,-,.,19.1,.
O=c1c2ccccc2n(Cc2ccno2)n1[C@@H](Cc1ccccc1)Cn1cc(-c2ccc(-c3ccccc3)cc2)nn1,.,-,.,.,.
Nc1c(C(=O)NCc2ccccc2)c2nc3ccccc3nc2n1CCCN1CCOCC1,-,-,76.0,100.9,78.6
O=C(Nc1ccc(Br)cc1Br)Nc1cccc2[nH]c([C@@H]3O[C@H](CO)[C@@H](O)[C@H](O)[C@H]3O)nc12,.,-,.,.,.
COc1ccc2cc(-c3ccccc3)ncc2c1,-,-,.,-,.
CC(C)CN1C(=O)CSCC1(C)C(=O)NCc1ccccc1 (configuration not stated),.,-,.,.,.
CS(=O)(=O)Oc1ccc2c(c1)O/C(=C\C=C\c1ccccc1)C2=O,-41.8,-,-,-,-
CCCn1nc(NC(=O)c2cccs2)c2cc3ccccc3nc21,-,-,50.2,60.8,.
CCCCn1nc(NC(=O)c2cccs2)c2cc3ccccc3nc21,-,-,63.4,73.5,-
CCOc1ccc(N2C(=O)S/C(=C\c3cccn3C)C2=O)cc1,-29.6,-,-,-,-
O=Cc1ccc(O)c2ncccc12,-,.,74.3,-,-
Cc1ccccc1NC(=O)C1c2cccc[n+]2CC(=O)N1Cc1ccc2c(c1)OCO2 (configuration not stated),-,-,-,-,-
Cc1ccc(S(=O)(=O)NC(=O)c2cc(C)n(CCCN3CCOCC3)c2C)cc1,-,-,-,60,-
CC(OC(=O)c1ccc(C#N)cc1)C(=O)Nc1ccc(Cl)cn1 (configuration not stated),.,-,.,.,.
CCOC(=O)COc1ccc2c(=O)c(-c3ccccc3)coc2c1,-,-,-,-,-
Cc1cc(C)c2c(c1)NC(C(=O)O)C1CC=CC21 (configuration not stated),-38,-,.,-,.
O=C(NCCc1ccc(F)cc1)c1ccc2c(c1)ncn2C1CCCCC1,.,-,.,.,.
Nc1ccccc1C(=O)N1CCc2ccccc21,-,-,.,-,.
CCCc1cc(C(=O)Cc2nc3ccccc3s2)c(O)cc1O,-,-,-,112,.
Cc1nn(CC2CC2)c(=O)n1-c1ccc(F)cc1,-,-,-,-,-
O=C(c1ccco1)N(Cc1cccnc1)C(c1ccccc1)c1nc2ccccc2[nH]1 (configuration not stated),.,-,.,.,.
CCOc1ccc(NC(=O)Cc2ccc(S(=O)(=O)N3CCCCC3)cc2)cc1OCC,.,-,.,.,.
COc1ccccc1C(=O)C1CCCN(C(=O)c2cccnc2SC)C1 (configuration not stated),-41,-,-,-,-
SMILES,MEX-5 binding,KLK7 zymogen act,Runt-SMMHC FRET,RanGTP-Imp inh,Runt-CBFb FRET
Cc1ccc2oc(C(=O)Nc3nnc(C)s3)c(C)c2c1,-,-,-,-,-
Cc1cccc2cc(C#N)c(SCC(=O)N3CCC(C)CC3)nc12,-,-,-,-,-
CCOC(=O)N1CCN(C(=O)C[C@@H]2C[C@@]3(C(=O)OCC)CCC=C3N(Cc3cccc4ccccc34)C2=O)CC1,.,-,.,.,.
COCCOC(=O)C(C#N)c1nc2ccccc2nc1N1CCCC1 (configuration not stated),-,-,-,-,-
Oc1cc2c(cc1O)C1c3ccc(O)c(O)c3OCC1(O)C2 (configuration not stated),.,-,59,.,63
O=c1oc2c3c4c(cc2c(C(F)(F)F)c1CCN1CCOCC1)CCCN4CCC3,?,-,-,-,-
O=C(COC(=O)CCSc1ccccc1)Nc1ccccc1Br,.,-,.,.,.
COc1ccc(C2CC(c3cccs3)=NN2c2nc(-c3ccccc3)cs2)cc1OC (configuration not stated),-,-,-,56,-
COCCN1CCC(CNCc2c(C(=O)N3CCCCC3)nc3c(C)cccn23)C1 (configuration not stated),-48.9,-,-,-,-

# Bioassay records as filed in PubChem BioAssay.
